According to ChEMBL document CHEMBL1125733, “Fluoronaphthyridines and -quinolones as antibacterial agents. 3. Synthesis and structure-activity relationships of new 1-(1,1-dimethyl-2-fluoroethyl), 1-[1-methyl-1-(fluoromethyl)-2-fluoroethyl], and 1-[1,1-(difluoromethyl)-2-fluoroethyl] substituted derivatives” (J Med Chem, 1991):
Values after ≈ are worked out from the molar mass of the structure shown.

Assays:
Enterobacter cloacae = assay: In vitro antibacterial activity against Enterobacter cloacae A 9656; format: functional
Morganella morganii = assay: In vitro antibacterial activity against Morganella morganii A 15153; format: functional
Serratia marcescens = assay: In vitro antibacterial activity (minimum inhibitory concentration) against Serratia marcescens A 20019.; format: functional
Klebsiella pneumoniae = assay: In vitro antibacterial activity against Klebsiella pneumoniae A 9664; format: functional
Escherichia coli [1] = assay: In vitro antibacterial activity against Escherichia coli A 15119; format: functional
Pseudomonas aeruginosa = assay: Compound was tested in vitro for its antibacterial activity (minimum inhibitory concentration, MIC) against Pseudomonas aeruginosa A 9843; format: functional
Enterococcus faecalis = assay: In vitro antibacterial activity against Enterococcus faecalis A 9809; format: functional
Proteus mirabilis = assay: In vitro antibacterial activity (minimum inhibitory concentration, MIC) against Proteus mirabilis A 9900; format: functional
Staphylococcus aureus [2] = assay: In vitro antibacterial activity (minimum inhibitory concentration, MIC) against Staphylococcus aureus A 9537.; format: functional
Haemophilus influenzae = assay: In vitro antibacterial activity against Haemophilus influenzae A 21515; format: functional
Staphylococcus aureus [3] = assay: In vitro antibacterial activity against Staphylococcus aureus A 24227; format: functional
Bacteroides fragilis = assay: Compound was tested in vitro for its antibacterial activity (minimum inhibitory concentration) against Bacteroides fragilis A 22862.; format: functional; details: A22862
Streptococcus pneumoniae = assay: In vitro antibacterial activity against Streptococcus pneumoniae A 9585; format: functional
[4] = Compound was tested for the dose to protect 50% of mice from lethal infection against Streptococcus pneumoniae after peroral administration to OF1-strain of female Swiss mice.; format: functional; details: po, read-out: PD50
Summary of the method: (§1)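 Compounds dissolved in sterile water and given orally to female OF1 Swiss mice weighing 18-25 g, five mice per group.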

Mus musculus = assay: Compound was evaluated in vivo in urine sample collected over 24 hours for its concentration after 40 mg/kg peroral administration to mice; format: functional; details: route oral
Summary of the method: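 Mice were dosed at 40 mg/kg, either orally with a blunt needle and syringe or intramuscularly, with separate groups for each route. Blood was drawn from the orbital sinus at 5, 15, 30, 60, 120 and 180 min. Urine was pooled over 24 h. Drug levels were measured by agar disk diffusion microbioassay with Salmonella enteritidis A9531 as the assay organism.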

Canis familiaris = assay: Compound was evaluated in vivo in urine sample collected over 24 hours for its concentration after 25 mg/kg peroral administration to dogs.; details: route oral
Escherichia coli [5] = assay: Compound was tested for the dose to protect 50% of mice from lethal infection against Escherichia coli A 15119 after peroral administration to OF1-strain of female Swiss mice.; format: functional; details: po, read-out: PD50; summary of the method: as §1

Compound	MIC (Enterobacter cloacae)	S	MIC (Morganella morganii)	MIC (Serratia marcescens)	MIC (Klebsiella pneumoniae)	MIC (Escherichia coli [1])	MIC (Pseudomonas aeruginosa)	MIC (Enterococcus faecalis)	MIC (Proteus mirabilis)	MIC (Staphylococcus aureus [2])	MIC (Haemophilus influenzae)	MIC (Staphylococcus aureus [3])	MIC (Bacteroides fragilis)	MIC (Streptococcus pneumoniae)	ED50 [4]	UR (Mus musculus)	UR (Canis familiaris)	ED50 (Escherichia coli [5])
CC(C)(C)n1cc(C(=O)O)c(=O)c2cc(F)c(N3CCNCC3)cc21	0.13 µg/mL (≈ 0.374 µM)	130 µg/mL	0.25 µg/mL (≈ 0.72 µM)	0.5 µg/mL (≈ 1.44 µM)	0.06 µg/mL (≈ 0.173 µM)	0.06 µg/mL (≈ 0.173 µM)	0.5 µg/mL (≈ 1.44 µM)	2 µg/mL (≈ 5.76 µM)	0.25 µg/mL (≈ 0.72 µM)	0.25 µg/mL (≈ 0.72 µM)								
CC(CF)(CF)n1cc(C(=O)O)c(=O)c2cc(F)c(N3CCNCC3)cc21.Cl	0.25 µg/mL		0.06 µg/mL	0.5 µg/mL	0.13 µg/mL	0.13 µg/mL	1 µg/mL	1 µg/mL	0.13 µg/mL	1 µg/mL	0.06 µg/mL	2 µg/mL	16 µg/mL	8 µg/mL				
CS(=O)(=O)O.C[C@H]1C[C@H](N)CN1c1cc2c(cc1F)c(=O)c(C(=O)O)cn2C(C)(C)CF	0.06 µg/mL		0.5 µg/mL	0.25 µg/mL	0.13 µg/mL	0.03 µg/mL	1 µg/mL	0.25 µg/mL	0.13 µg/mL	0.03 µg/mL	0.016 µg/mL	0.03 µg/mL	4 µg/mL	0.25 µg/mL				
CC(CF)(CF)n1cc(C(=O)O)c(=O)c2cc(F)c(N3CC4C[C@@H]3CN4)nc21.Cl	0.13 µg/mL		0.13 µg/mL	0.5 µg/mL	0.5 µg/mL	0.13 µg/mL	1 µg/mL	4 µg/mL	0.5 µg/mL	2 µg/mL	0.016 µg/mL	2 µg/mL	32 µg/mL	8 µg/mL				
CC(C)(CF)n1cc(C(=O)O)c(=O)c2cc(F)c(N3CCNCC3)cc21.Cl	0.03 µg/mL		0.016 µg/mL	0.06 µg/mL	0.016 µg/mL	0.016 µg/mL	0.25 µg/mL	0.25 µg/mL	0.03 µg/mL	0.13 µg/mL	0.016 µg/mL	0.06 µg/mL	8 µg/mL	1 µg/mL				
CC(CF)(CF)n1cc(C(=O)O)c(=O)c2cc(F)c(N3CC[C@H](N)C3)nc21.CS(=O)(=O)O	0.5 µg/mL		0.5 µg/mL	2 µg/mL	2 µg/mL	0.5 µg/mL	8 µg/mL	16 µg/mL	4 µg/mL	8 µg/mL	0.25 µg/mL	4 µg/mL	125 µg/mL	16 µg/mL				
CC(C)(C)n1cc(C(=O)O)c(=O)c2cc(F)c(N3CC[C@H](N)C3)nc21	0.03 µg/mL (≈ 0.0861 µM)		0.13 µg/mL (≈ 0.373 µM)	0.25 µg/mL (≈ 0.718 µM)	0.03 µg/mL (≈ 0.0861 µM)	0.016 µg/mL (≈ 0.0459 µM)	0.25 µg/mL (≈ 0.718 µM)	0.06 µg/mL (≈ 0.172 µM)	0.13 µg/mL (≈ 0.373 µM)	0.004 µg/mL (≈ 0.0115 µM)		0.002 µg/mL (≈ 0.00574 µM)	1 µg/mL (≈ 2.87 µM)	0.008 µg/mL (≈ 0.023 µM)	> 25 mg/kg	10%	9%	1.2 mg/kg
CC(CF)(CF)n1cc(C(=O)O)c(=O)c2cc(F)c(N3CC[C@H](N)C3)cc21.CS(=O)(=O)O	0.06 µg/mL		0.016 µg/mL	0.13 µg/mL	0.13 µg/mL	0.008 µg/mL	0.25 µg/mL	0.5 µg/mL	0.03 µg/mL	0.06 µg/mL	0.001 µg/mL	0.13 µg/mL	4 µg/mL	0.5 µg/mL				
Cl.O=C(O)c1cn(C(CF)(CF)CF)c2nc(N3CC4C[C@@H]3CN4)c(F)cc2c1=O	0.25 µg/mL	240 µg/mL	0.25 µg/mL	1 µg/mL	0.5 µg/mL	0.25 µg/mL	4 µg/mL	32 µg/mL	1 µg/mL	4 µg/mL	0.06 µg/mL	4 µg/mL	125 µg/mL	32 µg/mL				

More lines, main results first:

MIC (Enterobacter cloacae)	S	MIC (Morganella morganii)	MIC (Serratia marcescens)	MIC (Klebsiella pneumoniae)	MIC (Escherichia coli [1])	MIC (Pseudomonas aeruginosa)	MIC (Enterococcus faecalis)	MIC (Proteus mirabilis)	MIC (Staphylococcus aureus [2])	MIC (Haemophilus influenzae)	MIC (Staphylococcus aureus [3])	MIC (Bacteroides fragilis)	MIC (Streptococcus pneumoniae)	Compound	ED50 [4]	UR (Mus musculus)	UR (Canis familiaris)	ED50 (Escherichia coli [5])
0.5 µg/mL		0.5 µg/mL	1 µg/mL	1 µg/mL	0.5 µg/mL	16 µg/mL	16 µg/mL	2 µg/mL	8 µg/mL	0.5 µg/mL	8 µg/mL	125 µg/mL	32 µg/mL	Cl.O=C(O)c1cn(C(CF)(CF)CF)c2nc(N3CCNCC3)c(F)cc2c1=O				
0.25 µg/mL	1600 µg/mL	0.13 µg/mL	0.25 µg/mL	0.25 µg/mL	0.13 µg/mL	1 µg/mL	2 µg/mL	0.25 µg/mL	0.25 µg/mL	0.13 µg/mL	0.5 µg/mL	16 µg/mL	0.5 µg/mL	CC(C)(CF)n1cc(C(=O)O)c(=O)c2cc(F)c(N3CCNCC3)nc21.Cl				
0.06 µg/mL		0.13 µg/mL	0.13 µg/mL	0.06 µg/mL	0.016 µg/mL	1 µg/mL	0.13 µg/mL	0.13 µg/mL	0.008 µg/mL	0.016 µg/mL	0.008 µg/mL	16 µg/mL	0.13 µg/mL	C[C@H]1C[C@H](N)CN1c1nc2c(cc1F)c(=O)c(C(=O)O)cn2C(C)(C)CF.Cl				
0.25 µg/mL		0.13 µg/mL	0.5 µg/mL	0.25 µg/mL	0.13 µg/mL	4 µg/mL	16 µg/mL	1 µg/mL	4 µg/mL	0.25 µg/mL	4 µg/mL	125 µg/mL	16 µg/mL	CC(CF)(CF)n1cc(C(=O)O)c(=O)c2cc(F)c(N3CCNCC3)nc21.Cl				
0.06 µg/mL		0.13 µg/mL	0.13 µg/mL	0.06 µg/mL	0.016 µg/mL	0.25 µg/mL	0.5 µg/mL	0.06 µg/mL	0.5 µg/mL	0.008 µg/mL	0.25 µg/mL	8 µg/mL	1 µg/mL	CC(C)(CF)n1cc(C(=O)O)c(=O)c2cc(F)c(N3C[C@H]4CC3CN4)cc21.Cl				
0.06 µg/mL		0.016 µg/mL	0.13 µg/mL	0.016 µg/mL	0.004 µg/mL	0.5 µg/mL	0.5 µg/mL	0.06 µg/mL	0.016 µg/mL	0.06 µg/mL	0.016 µg/mL	2 µg/mL	1 µg/mL	CC(C)(CF)n1cc(C(=O)O)c(=O)c2cc(F)c(N3CC(N)C3)cc21.Cl				
0.06 µg/mL (≈ 0.172 µM)	820 µg/mL	0.06 µg/mL (≈ 0.172 µM)	0.06 µg/mL (≈ 0.172 µM)	0.03 µg/mL (≈ 0.0861 µM)	0.016 µg/mL (≈ 0.0459 µM)	0.5 µg/mL (≈ 1.44 µM)	1 µg/mL (≈ 2.87 µM)	0.13 µg/mL (≈ 0.373 µM)	0.06 µg/mL (≈ 0.172 µM)	0.016 µg/mL (≈ 0.0459 µM)	0.25 µg/mL (≈ 0.718 µM)	8 µg/mL (≈ 23 µM)	1 µg/mL (≈ 2.87 µM)	CC(C)(C)n1cc(C(=O)O)c(=O)c2cc(F)c(N3CCNCC3)nc21				
1 µg/mL		2 µg/mL	2 µg/mL	2 µg/mL	0.5 µg/mL	32 µg/mL	4 µg/mL	4 µg/mL	0.5 µg/mL	0.5 µg/mL	1 µg/mL	125 µg/mL	8 µg/mL	C[C@H]1C[C@H](N)CN1c1nc2c(cc1F)c(=O)c(C(=O)O)cn2C(CF)(CF)CF.Cl				
2 µg/mL		2 µg/mL	2 µg/mL	2 µg/mL	0.5 µg/mL	32 µg/mL	32 µg/mL	2 µg/mL	4 µg/mL	0.25 µg/mL	8 µg/mL	125 µg/mL	32 µg/mL	Cl.N[C@H]1CCN(c2nc3c(cc2F)c(=O)c(C(=O)O)cn3C(CF)(CF)CF)C1				
0.13 µg/mL		0.06 µg/mL	0.25 µg/mL	0.03 µg/mL	0.03 µg/mL	1 µg/mL	4 µg/mL	0.5 µg/mL	0.03 µg/mL	0.5 µg/mL	0.13 µg/mL	16 µg/mL	0.03 µg/mL	CC(C)(CF)n1cc(C(=O)O)c(=O)c2cc(F)c(N3CC[C@H](N)C3)nc21.Cl				
0.03 µg/mL (≈ 0.0791 µM)		0.06 µg/mL (≈ 0.158 µM)	0.13 µg/mL (≈ 0.343 µM)	0.13 µg/mL (≈ 0.343 µM)	0.008 µg/mL (≈ 0.0211 µM)	0.5 µg/mL (≈ 1.32 µM)	0.25 µg/mL (≈ 0.659 µM)	0.06 µg/mL (≈ 0.158 µM)	0.03 µg/mL (≈ 0.0791 µM)	0.008 µg/mL (≈ 0.0211 µM)	0.06 µg/mL (≈ 0.158 µM)	4 µg/mL (≈ 10.5 µM)	0.25 µg/mL (≈ 0.659 µM)	C[C@H]1CN(c2cc3c(cc2F)c(=O)c(C(=O)O)cn3C(C)(C)CF)C[C@@H]1N				
